Data reported in ChEMBL document CHEMBL1649186, “Characterization of macrolide efflux pump mef subclasses detected in clinical isolates of Streptococcus pyogenes isolated between 1999 and 2005” (2009).
Values after ≈ are worked out from the molar mass of the structure shown.

What was measured:
Type in all cases: functional
Streptococcus pyogenes [1] = assay: Antimicrobial activity against Streptococcus pyogenes clinical isolate expressing mosaic variant of mef gene by broth microdilution method
Outline: (§1)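 Clinical isolates were subcultured from -70°C or 4°C storage onto horse blood agar and grown overnight at 36°C in 5 to 6% CO2. MICs were then measured by CLSI broth microdilution. mef presence was screened by a TaqMan plus/minus assay, and the mef subclass was assigned by sequencing.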

Streptococcus pyogenes [2] = assay: Antimicrobial activity against Streptococcus pyogenes clinical isolate expressing mef(A) gene by broth microdilution method; outline: as §1
Streptococcus pyogenes [3] = assay: Antimicrobial activity against Streptococcus pyogenes clinical isolate expressing mef(E) gene by broth microdilution method; outline: as §1

Structure (SMILES)	MIC (Streptococcus pyogenes [1]) [µg/mL]	MIC50 (Streptococcus pyogenes [1]) [µg/mL]	MIC90 (Streptococcus pyogenes [1]) [µg/mL]	MIC50 (Streptococcus pyogenes [2]) [µg/mL]	MIC90 (Streptococcus pyogenes [2]) [µg/mL]	MIC50 (Streptococcus pyogenes [3]) [µg/mL]	MIC90 (Streptococcus pyogenes [3]) [µg/mL]	MIC (Streptococcus pyogenes [2]) [µg/mL]
CC[C@H]1OC(=O)[C@H](C)[C@@H](O[C@H]2C[C@@](C)(OC)[C@@H](O)[C@H](C)O2)[C@H](C)[C@@H](O[C@@H]2O[C@H](C)C[C@H](N(C)C)[C@H]2O)[C@](C)(O)C[C@@H](C)C(=O)[C@H](C)[C@@H](O)[C@]1(C)O [ERYTHROMYCIN]	8 (≈ 10.9 µM)	8 (≈ 10.9 µM)	16 (≈ 21.8 µM)	16 (≈ 21.8 µM)	16 (≈ 21.8 µM)	8 (≈ 10.9 µM)	16 (≈ 21.8 µM)	
CCC[C@@H]1C[C@@H](C(=O)N[C@@H]([C@H]2O[C@H](SC)[C@H](O)[C@@H](O)[C@H]2O)[C@H](C)Cl)N(C)C1 [CLINDAMYCIN]		0.06 (≈ 0.141 µM)	0.06 (≈ 0.141 µM)	0.06 (≈ 0.141 µM)	0.25 (≈ 0.588 µM)	0.25 (≈ 0.588 µM)	0.25 (≈ 0.588 µM)	
CC[C@H]1OC(=O)[C@H](C)[C@@H](O[C@H]2C[C@@](C)(OC)[C@@H](O)[C@H](C)O2)[C@H](C)[C@@H](O[C@@H]2O[C@H](C)C[C@H](N(C)C)[C@H]2O)[C@](C)(OC)C[C@@H](C)C(=O)[C@H](C)[C@@H](O)[C@]1(C)O [CLARITHROMYCIN]		8 (≈ 10.7 µM)	8 (≈ 10.7 µM)	8 (≈ 10.7 µM)	16 (≈ 21.4 µM)	4 (≈ 5.35 µM)	8 (≈ 10.7 µM)	
CN(C)[C@@H]1C(O)=C(C(N)=O)C(=O)[C@@]2(O)C(O)=C3C(=O)c4c(O)cccc4[C@@](C)(O)[C@H]3C[C@@H]12 [TETRACYCLINE]	32 (≈ 72 µM)	32 (≈ 72 µM)	32 (≈ 72 µM)	0.25 (≈ 0.563 µM)	0.25 (≈ 0.563 µM)	32 (≈ 72 µM)	32 (≈ 72 µM)	0.25 (≈ 0.563 µM)
CC[C@H]1OC(=O)[C@H](C)[C@@H](O[C@H]2C[C@@](C)(OC)[C@@H](O)[C@H](C)O2)[C@H](C)[C@@H](O[C@@H]2O[C@H](C)C[C@H](N(C)C)[C@H]2O)[C@](C)(O)C[C@@H](C)CN(C)[C@H](C)[C@@H](O)[C@]1(C)O [AZITHROMYCIN]	16 (≈ 21.4 µM)	16 (≈ 21.4 µM)	32 (≈ 42.7 µM)	8 (≈ 10.7 µM)	16 (≈ 21.4 µM)	8 (≈ 10.7 µM)	16 (≈ 21.4 µM)	
